Assays:
[1] = test system: Rattus norvegicus; assay: Change in diastolic blood pressure after iv administration of 200 ug/Kg in anesthetized rats; assay type: functional, Artery
Procedure, shortened: (§1)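 Adult male Wistar rats under ip ethylurethane (10% w/v in saline, 1 mL/kg) with tracheal cannula and spontaneous breathing, kept at 37 °C. Arterial BP was recorded by femoral artery catheter; compound in saline (50 µL) was given via femoral vein at 50–3200 µg/kg, ratio 2.0. Peak change is given as mean ± SE, n = 12 (n = 7 at 3200 µg/kg).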

[2] = test system: Rattus norvegicus; assay: Maximum rate of rise of the left ventricular isovolumetric pressure was measured after iv administration of 4.12 uM/kg in anesthetized rats; ratio given for dP/dt; assay type: functional, Heart left ventricle
[3] = test system: Rattus norvegicus; assay: Change in heart rate after iv administration of 3200 ug/Kg in anesthetized rats; assay type: functional; procedure, shortened: as §1
[4] = test system: Rattus norvegicus; assay: Change in stroke volume after iv administration of 50 ug/Kgg in anesthetized rats; assay type: functional
Procedure, shortened: (§2)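 Male Wistar rats (299 ± 3 g) were anesthetized with ethylurethane ip, tracheally cannulated and breathing spontaneously, at 37 °C, and stabilized for 60 min. Doses of 50-3200 µg/kg (ratio 2.0) in saline were injected by femoral vein, 50 µL each. Recordings: femoral arterial BP, electromagnetic abdominal-aortic flow, SV from integrated pulsatile flow, polygraphic RF. Peak changes, mean ± SE, n = 12 (n = 7 at 3200).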

[5] = test system: Rattus norvegicus; assay: Change in stroke volume after iv administration of 200 ug/Kg in anesthetized rats; assay type: functional; procedure, shortened: as §2
[6] = test system: Rattus norvegicus; assay: Change in systolic blood pressure after iv administration of 4.12 uM/kg in anesthetized rats; assay type: functional, Artery
Procedure, shortened: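 Doses were 4.12 µM/kg (two agents), guanethidine 25, clonidine 0.108, hexamethonium 12, reserpine 8, papaverine 5 and histamine […]. Peak changes in systolic BP or HR were recorded.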

[7] = test system: Rattus norvegicus; assay: Maximum rate of rise of the left ventricular isovolumetric pressure was measured after iv administration of 1600 ug/Kg in the presence of isoprenaline (agonist) in anesthetized rats; assay type: functional, Heart left ventricle
Procedure, shortened: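 Anesthetized male Wistar rats, two groups of 8, received 400 or 1600 µg/kg iv. Before and after this dose, iv agonist challenges were given: noradrenaline 1 µg/kg, adrenaline, acetylcholine 2.50 µg/kg, or isoprenaline. Systolic/diastolic BP, heart rate and dP/dt responses were recorded before (control) and after dosing; significance was set at p < 0.05 versus control.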

## COc1ccc(C2C(c3ccc(OC)c(OC)c3)[C@H](C(=O)NCCCC/N=C(\N)NCC=C(C)C)[C@@H]2C(=O)NCCCC/N=C(\N)NCC=C(C)C)cc1OC (stereo not given in full) [CARACASANDIAMIDE]
[1]
  BP: -13 mmHg
  Change in BP: -17%
[2]
  dP/dt: 3990 mmHg s-1
[3]
  Change in heart rate: -11%
  Heart rate: -41 beats min-1
[4]
  Stroke volume: 73 µL
[5]
  Change in stroke volume: 11%
  Stroke volume: 23 µL
[6]
  BP: -43 mmHg
[7]
  dP/dt: 14552 mmHg s-1
